This is an account of results in ChEMBL document CHEMBL1136990, “Design of HIV-1 protease inhibitors with pyrrolidinones and oxazolidinones as novel P1'-ligands to enhance backbone-binding interactions with protease: synthesis, biological evaluation, and protein-ligand X-ray studies” (J Med Chem, 2009).

One may read the pKi as −log10 of the Ki, conventionally taken in molar units. Low values mean a large Ki, high ones a small Ki. What is called pIC50 is the negative decadic logarithm of the IC50, by convention in mol/L. Read a low pIC50 as a large IC50. Broadly, the pEC50 is −log10 of the EC50, conventionally taken in molar units.

The nature of experiment [1]: Inhibition of HIV protease by fluorescence energy transfer assay. Also on record: species or system Human immunodeficiency virus.
In experiment [2] the test system is Human immunodeficiency virus 1. The experiment in a line: Antiviral activity against HIV1 LAI in human MT2 cells by MTT assay. The conditions noted are these: Human immunodeficiency virus 1, LAI. Type of experiment: functional, organism-based.
In experiment [3] the test system is Human immunodeficiency virus 1. The experiment in a line: Antiviral activity against wild type HIV1 isolate ERS104pre infected in PHA-stimulated PBMC assessed as inhibition of p24 […] protein. Format: functional, organism-based. Conditions: Human immunodeficiency virus 1, isolate ERS104pre. In outline:
(§1)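 Clinical HIV-1 isolates were tested in PHA-stimulated peripheral blood mononuclear cells as targets, with inhibition of p24 Gag protein production as the end point. Each value was determined in duplicate or triplicate and derived from three independent experiments.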

In experiment [4] the test system is Human immunodeficiency virus 1. Briefly: Antiviral activity against multidrug-resistant HIV1 isolate TM infected in PHA-stimulated PBMC assessed as inhibition of p24 […] protein. Format: functional, organism-based. Conditions: Human immunodeficiency virus 1, isolate TM. In outline:
as §1

Experiment [5] has as its system Human immunodeficiency virus 1. Briefly: Antiviral activity against multidrug-resistant HIV1 isolate MM infected in PHA-stimulated PBMC assessed as inhibition of p24 […] protein. Conditions: Human immunodeficiency virus 1, isolate MM. Type of experiment: functional, organism-based. In outline: as §1
In experiment [6] the test system is Human immunodeficiency virus 1. The experiment in a line: Antiviral activity against multidrug-resistant HIV1 isolate C infected in PHA-stimulated PBMC assessed as inhibition of p24 […] protein. Type of experiment: functional, organism-based. Conditions: Human immunodeficiency virus 1, isolate C. The essentials:
as §1

Experiment [7] concerns Human immunodeficiency virus 1. Briefly: Antiviral activity against multidrug-resistant HIV1 isolate G infected in PHA-stimulated PBMC assessed as inhibition of p24 […] protein. Format: functional, organism-based. Conditions: Human immunodeficiency virus 1, isolate G. The essentials:
as §1

Experiment [8] deals with Human immunodeficiency virus 1. The experiment in a line: Ratio of EC50 for multidrug-resistant HIV1 isolate TM to EC50 for wild type HIV1 isolate ERS104pre. Format: functional. In outline:
(§2)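 Fold change is the EC50 against each multidrug-resistant isolate divided by the EC50 against HIV-1ERS104pre. EC50s came from PHA-stimulated PBMC with a p24 Gag production end point, run in duplicate or triplicate across three independent experiments.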

The test system of experiment [9] is Human immunodeficiency virus 1. The experiment in a line: Ratio of EC50 for multidrug-resistant HIV1 isolate MM to EC50 for wild type HIV1 isolate ERS104pre. Type of experiment: functional. In outline:
as §2

Experiment [10] deals with Human immunodeficiency virus 1. Briefly: Ratio of EC50 for multidrug-resistant HIV1 isolate C to EC50 for wild type HIV1 isolate ERS104pre. Type of experiment: functional. In outline:
as §2

The subject of experiment [11] is Human immunodeficiency virus 1. The experiment in a line: Ratio of EC50 for multidrug-resistant HIV1 isolate G to EC50 for wild type HIV1 isolate ERS104pre. Format: functional. The essentials: as §2
Experiment [12] has as its system Human immunodeficiency virus 1. Briefly: Antiviral activity against saquinavir-resistant HIV1 NL4-3. Type of experiment: functional, organism-based. The conditions noted are these: Human immunodeficiency virus 1, NL4-3.
Experiment [13] has as its system Human immunodeficiency virus 1. The experiment in a line: Antiviral activity against amprenavir-resistant HIV1 NL4-3. The conditions noted are these: Human immunodeficiency virus 1, NL4-3. Format: functional, organism-based.
The subject of experiment [14] is Human immunodeficiency virus 1. The experiment in a line: Antiviral activity against indinavir-resistant HIV1 NL4-3. The conditions noted are these: Human immunodeficiency virus 1, NL4-3. Format: functional, organism-based.
For experiment [15], the system named is Human immunodeficiency virus 1. The experiment in a line: Antiviral activity against nelfinavir-resistant HIV1 NL4-3. Type of experiment: functional, organism-based. Conditions: Human immunodeficiency virus 1, NL4-3.
In experiment [16] the test system is Human immunodeficiency virus 1. Briefly: Antiviral activity against ritonavir-resistant HIV1 NL4-3. Format: functional, organism-based. Conditions: Human immunodeficiency virus 1, NL4-3.
The test system of experiment [17] is Human immunodeficiency virus 1. Briefly: Antiviral activity against lopinavir-resistant HIV1 NL4-3. Format: functional, organism-based. The conditions noted are these: Human immunodeficiency virus 1, NL4-3.
Experiment [18] concerns Human immunodeficiency virus 1. Briefly: Antiviral activity against atazanavir-resistant HIV1 NL4-3. Type of experiment: functional, organism-based. Conditions: Human immunodeficiency virus 1, NL4-3.

pEC50, pIC50, pKi: −log10 of the molar value. Some results are limits rather than exact numbers.

On to `COc1ccc(S(=O)(=O)N(C[C@@H]2CCC(=O)N2)C[C@@H](O)[C@H](Cc2ccccc2)NC(=O)O[C@H]2CO[C@H]3OCC[C@H]32)cc1`, for which, in experiment [1], the pKi was 9.07. In [2], the pIC50 is 6.32.
Molecule `Nc1ccc(S(=O)(=O)N(C[C@H]2CCC(=O)N2)C[C@@H](O)[C@H](Cc2ccccc2)NC(=O)O[C@@H]2C[C@@H]3CCO[C@@H]3C2)cc1` showed a pKi in experiment [1] of 9.51. Also, the pIC50 in experiment [2] is 6.22.
`COc1ccc(S(=O)(=O)N(C[C@@H]2COC(=O)N2)C[C@@H](O)[C@H](Cc2ccccc2)NC(=O)O[C@H]2CO[C@H]3OCC[C@H]32)cc1` showed a negative-log Ki (pKi) in experiment [1] of 9.55. The same molecule gave a pIC50 in experiment [2] of 6.32.
With `Nc1ccc(S(=O)(=O)N(C[C@H]2COC(=O)N2)C[C@@H](O)[C@H](Cc2ccccc2)NC(=O)O[C@H]2CO[C@H]3OCC[C@H]32)cc1`, in experiment [1], the pKi was 9.62. Further, the pIC50 in experiment [2] was less than 6.00.
In experiment [1], `Nc1ccc(S(=O)(=O)N(C[C@@H]2COC(=O)N2)C[C@@H](O)[C@H](Cc2ccccc2)NC(=O)O[C@H]2CO[C@H]3OCC[C@H]32)cc1` had a pKi of 9.51.
As for `Nc1ccc(S(=O)(=O)N(C[C@@H]2CCC(=O)N2)C[C@@H](O)[C@H](Cc2ccccc2)NC(=O)O[C@@H]2C[C@@H]3CCO[C@@H]3C2)cc1`, the pKi in experiment [1] is 8.90. Further, the pIC50 in experiment [2] was less than 6.00.
Consider `COc1ccc(S(=O)(=O)N(C[C@H]2COC(=O)N2)C[C@@H](O)[C@H](Cc2ccccc2)NC(=O)O[C@H]2CO[C@H]3OCC[C@H]32)cc1`, for which the pKi in [1] is 10.46. The pIC50 in experiment [2] was 6.51.
Take `Nc1ccc(S(=O)(=O)N(C[C@@H]2CCC(=O)N2)C[C@@H](O)[C@H](Cc2ccccc2)NC(=O)O[C@H]2CO[C@H]3OCC[C@H]32)cc1`: the pKi in [1] is 9.55.
`CC(C)CN(C[C@@H](O)[C@H](Cc1ccccc1)NC(=O)O[C@H]1CCOC1)S(=O)(=O)c1ccc(N)cc1`: the negative-log EC50 (pEC50) in experiment [3] is 7.60; in experiment [4] it was 6.60; in experiment [5], 6.49; in experiment [6], 6.46; in experiment [7], 6.48. The “Ratio EC50” value in experiment [8] came to 10; in experiment [9], 13; in experiment [10], 14; in experiment [11], 13.
On to `COc1ccc(S(=O)(=O)N(C[C@H]2CCC(=O)N2)C[C@@H](O)[C@H](Cc2ccccc2)NC(=O)O[C@H]2CO[C@H]3OCC[C@H]32)cc1`, for which the pKi in experiment [1] was 9.92. For the same molecule, the negative logarithm of the IC50 (pIC50) in experiment [2] is 6.60.
In the case of `COc1ccc(S(=O)(=O)N(C[C@@H]2CCC(=O)N2)C[C@@H](O)[C@H](Cc2ccccc2)NC(=O)O[C@@H]2C[C@@H]3CCO[C@@H]3C2)cc1`, the negative-log Ki (pKi) in experiment [1] was 9.51. Further, the negative logarithm of the IC50 (pIC50) in [2] was 6.64.
Consider `COc1ccc(S(=O)(=O)N(C[C@H]2CCC(=O)N2)C[C@@H](O)[C@H](Cc2ccccc2)NC(=O)O[C@@H]2C[C@@H]3CCO[C@@H]3C2)cc1`, for which the pIC50 in experiment [2] is 7.59. In addition, the pEC50 is 7.55 in experiment [3]; 7.54 in experiment [4]; 7.38 in experiment [5]; 7.64 in experiment [6]; 7.57 in [7]; 7.44 in experiment [12]. The negative logarithm of the EC50 (pEC50) in experiment [13], in experiment [14], in experiment [15], in experiment [16], in experiment [17] and in experiment [18] was 7.44 in each case. Moreover, the “Ratio EC50” value in experiment [8] stood at 1; in experiment [9], 2; in [10] it was 1; in experiment [11], 1.
With `Nc1ccc(S(=O)(=O)N(C[C@H]2CCC(=O)N2)C[C@@H](O)[C@H](Cc2ccccc2)NC(=O)O[C@H]2CO[C@H]3OCC[C@H]32)cc1`, the negative logarithm of the Ki (pKi) in experiment [1] was 9.07. Besides, in [2], the pIC50 is less than 6.00.
With `CC(C)(C)NC(=O)[C@@H]1CN(Cc2cccnc2)CCN1C[C@@H](O)C[C@@H](Cc1ccccc1)C(=O)N[C@H]1c2ccccc2C[C@H]1O.O`, the negative logarithm of the EC50 (pEC50) in experiment [3] was 7.55; in experiment [4], less than 6.00; in experiment [5], less than 6.00; in experiment [6], less than 6.00; in experiment [7] it was 6.54. Also, the “Ratio EC50” value in experiment [8] is greater than 36; in experiment [9], greater than 36; in experiment [10], greater than 36; in experiment [11] it was 10.
